Values after ≈ are worked out from the molar mass of the structure shown.
Assays:
[1] = test system: Stenotrophomonas maltophilia; test: Antimicrobial activity against Stenotrophomonas maltophilia ATCC 13637 after 18 to 24 hrs by alamar blue assay; format: functional; settings: Stenotrophomonas maltophilia, ATCC 13637; read-out: MIC
How it was run: (§1)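 Broth microdilution per NCCLS in Mueller-Hinton broth, 8-point twofold dilutions, 384-well format. Exponential-phase cells at 5 × 10^5 cells/ml incubated with compound 18–24 h at 37 °C, then 20% Alamar blue added and fluorescence read. MIC90 taken as the lowest concentration preventing at least 90% bacterial growth.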

[2] = test system: Acinetobacter baumannii; test: Antimicrobial activity against Acinetobacter baumannii ATCC 49139 after 18 to 24 hrs by alamar blue assay; format: functional; settings: Acinetobacter baumannii, ATCC 49139; read-out: MIC; how it was run: as §1
[3] = Inhibition of transglycosylase assessed as inhibition of NBD- labelled lipid II polymerization
How it was run: (§2)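 100 µM NBD-labelled lipid II incubated 30 min with full-length PBP (EC, SA or Mtb) and 10 ng/µl N-acetylmuramidase in 50 mM Tris-HCl pH 8.0, 10 mM MgCl2, 0.1% Triton X-100, 10% DMSO, 15% MeOH. Supernatant run on anion-exchange HPLC with 20 mM–0.5 M ammonium acetate gradient. Inhibition calculated from substrate peak-area percentage. IC50 determined. S. aureus strains share one SA enzyme.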

[4] = test system: Mycolicibacterium smegmatis; test: Antimicrobial activity against Mycobacterium smegmatis BCRC 11565 after 18 to 24 hrs by alamar blue assay; format: functional; settings: Mycolicibacterium smegmatis, BCRC 11565; read-out: MIC; how it was run: as §1
[5] = test system: Staphylococcus aureus; test: Antimicrobial activity against Staphylococcus aureus ATCC 29213 after 18 to 24 hrs by alamar blue assay
[6] = test system: Staphylococcus aureus; test: Antimicrobial activity against methicillin-resistant Staphylococcus aureus ATCC 33592 after 18 to 24 hrs by alamar blue assay; format: functional; settings: Staphylococcus aureus, ATCC 33592; read-out: MIC
How it was run: (§3)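 Broth microdilution per NCCLS standard, Mueller-Hinton broth, 8-point twofold dilutions; exponentially growing cells at 5 10^5 cells/ml with compound, 18–24 h at 37 C; 20% Alamar blue added, fluorescence read; MIC90 taken as lowest concentration preventing at least 90% growth.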

[7] = test system: Bacillus subtilis; test: Antimicrobial activity against Bacillus subtilis ATCC 23857 after 18 to 24 hrs by alamar blue assay; format: functional; how it was run: as §1
[8] = test system: Pseudomonas aeruginosa; test: Antimicrobial activity against Pseudomonas aeruginosa ATCC 25619 after 18 to 24 hrs by alamar blue assay; format: functional; settings: Pseudomonas aeruginosa, ATCC 25619; read-out: MIC; how it was run: as §1
[9] = test system: Staphylococcus aureus; test: Antimicrobial activity against methicillin-resistant Staphylococcus aureus isolate NTUH4722 after 18 to 24 hrs by alamar blue assay; format: functional; how it was run: as §3
[10] = test system: Escherichia coli; test: Antimicrobial activity against Escherichia coli ATCC […] after 18 to 24 hrs by alamar blue assay; format: functional; settings: Escherichia coli; read-out: MIC; how it was run: as §1
[11] = test system: Serratia marcescens; test: Antimicrobial activity against Serratia marcescens ATCC 14756 after 18 to 24 hrs by alamar blue assay; format: functional; settings: Serratia marcescens, ATCC 14756; read-out: MIC; how it was run: as §1
[12] = test system: Staphylococcus aureus; test: Antimicrobial activity against oxacillin- and methicillin-resistant Staphylococcus aureus isolate Sa-OXA-R2 after 18 to 24 hrs by alamar blue assay; format: functional; how it was run: as §3
[13] = Displacement of fluorescein-labeled moenomycin from transglycosylase at 100 uM after 30 mins by fluorescence anisotropy binding assay
[14] = Inhibition of transglycosylase assessed as inhibition of NBD- labelled lipid II polymerization at 100 uM; how it was run: as §2

O=C(Nc1cc(Cl)cc(C(=O)c2ccc(Cl)cc2)c1Cl)c1cc(Cl)cc(Br)c1O
MIC [1]: 16 µg/mL (≈ 30 µM) | MIC [2]: 16 µg/mL (≈ 30 µM) | IC90 [3]: 100 µM | MIC [4]: 0.5 µg/mL (≈ 0.936 µM) | MIC [5]: 0.5 µg/mL (≈ 0.936 µM) | MIC [6]: 0.5 µg/mL (≈ 0.936 µM) | MIC [7]: < 0.03 µg/mL | MIC [8]: 16 µg/mL (≈ 30 µM) | MIC [9]: 1 µg/mL (≈ 1.87 µM) | MIC [10]: 8 µg/mL (≈ 15 µM) | MIC [11]: 16 µg/mL (≈ 30 µM) | MIC [12]: 0.5 µg/mL (≈ 0.936 µM)

O=C(Nc1ccc(Sc2nc3ccccc3s2)c(Cl)c1)c1cc(Cl)cc(Cl)c1O
MIC [1]: 16 µg/mL (≈ 33.2 µM) | MIC [2]: 16 µg/mL (≈ 33.2 µM) | IC90 [3]: > 100 µM | MIC [4]: 0.5 µg/mL (≈ 1.04 µM) | MIC [5]: 8 µg/mL (≈ 16.6 µM) | MIC [6]: 4 µg/mL (≈ 8.3 µM) | MIC [7]: < 0.03 µg/mL | MIC [8]: 16 µg/mL (≈ 33.2 µM) | MIC [9]: ≤ 0.03 µg/mL | MIC [10]: 8 µg/mL (≈ 16.6 µM) | MIC [11]: 16 µg/mL (≈ 33.2 µM) | MIC [12]: ≤ 0.03 µg/mL

O=C(Nc1ccc(S(=O)(=O)c2nc3ccccc3s2)c(Cl)c1)c1cc(Cl)cc(Cl)c1O
MIC [1]: 16 µg/mL (≈ 31.1 µM) | MIC [2]: 16 µg/mL (≈ 31.1 µM) | IC90 [3]: 100 µM | MIC [4]: 0.5 µg/mL (≈ 0.973 µM) | MIC [5]: 8 µg/mL (≈ 15.6 µM) | MIC [6]: 4 µg/mL (≈ 7.78 µM) | MIC [7]: < 0.03 µg/mL | MIC [8]: 16 µg/mL (≈ 31.1 µM) | MIC [9]: ≤ 0.03 µg/mL | MIC [10]: 8 µg/mL (≈ 15.6 µM) | MIC [11]: 16 µg/mL (≈ 31.1 µM) | MIC [12]: ≤ 0.03 µg/mL

O=C(c1ccc(Cl)cc1)c1cc(NC(=O)c2cc(I)cc(I)c2O)ccc1Cl
MIC [1]: 16 µg/mL (≈ 25.1 µM) | MIC [2]: 16 µg/mL (≈ 25.1 µM) | IC90 [3]: 100 µM | MIC [4]: 0.5 µg/mL (≈ 0.784 µM) | MIC [5]: ≤ 2 µg/mL | MIC [6]: 4 µg/mL (≈ 6.27 µM) | MIC [7]: < 0.03 µg/mL | MIC [8]: 16 µg/mL (≈ 25.1 µM) | MIC [9]: ≤ 0.03 µg/mL | MIC [10]: 8 µg/mL (≈ 12.5 µM) | MIC [11]: 16 µg/mL (≈ 25.1 µM) | MIC [12]: ≤ 0.03 µg/mL

O=C(Nc1ccc(Oc2ccc(Cl)c3cccnc23)c(Br)c1)c1cc(Br)cc(Br)c1O
MIC [1]: 16 µg/mL (≈ 25.5 µM) | MIC [2]: 16 µg/mL (≈ 25.5 µM) | IC90 [3]: 50 µM | MIC [4]: 0.5 µg/mL (≈ 0.797 µM) | MIC [5]: 32 µg/mL (≈ 51 µM) | MIC [6]: 16 µg/mL (≈ 25.5 µM) | MIC [7]: < 0.03 µg/mL | MIC [8]: 16 µg/mL (≈ 25.5 µM) | MIC [9]: ≤ 0.03 µg/mL | MIC [10]: 8 µg/mL (≈ 12.7 µM) | MIC [11]: 16 µg/mL (≈ 25.5 µM) | MIC [12]: ≤ 0.03 µg/mL

O=C(Nc1ccc(Oc2ccc(Cl)cc2)c(Cl)c1)c1cc(Br)cc(Br)c1O
MIC [1]: 16 µg/mL (≈ 30.1 µM) | MIC [2]: 16 µg/mL (≈ 30.1 µM) | IC90 [3]: 100 µM | MIC [4]: 0.5 µg/mL (≈ 0.94 µM) | MIC [5]: 0.5 µg/mL (≈ 0.94 µM) | MIC [6]: 0.25 µg/mL (≈ 0.47 µM) | MIC [7]: < 0.03 µg/mL | MIC [8]: 16 µg/mL (≈ 30.1 µM) | MIC [9]: 0.25 µg/mL (≈ 0.47 µM) | MIC [10]: 8 µg/mL (≈ 15 µM) | MIC [11]: 16 µg/mL (≈ 30.1 µM) | MIC [12]: 0.5 µg/mL (≈ 0.94 µM)

C(=C\c1nc([P+](c2ccccc2)(c2ccccc2)c2ccccc2)c(N2CCCCCC2)o1)/c1ccccc1
inhibition [13]: 97% | inhibition [14]: 0%

O=C(Nc1cc(Cl)ccc1Oc1ccc(Cl)c2ccccc12)c1cc(I)cc(I)c1O
MIC [1]: 16 µg/mL (≈ 23.7 µM) | MIC [2]: 16 µg/mL (≈ 23.7 µM) | IC90 [3]: 50 µM | MIC [4]: 0.5 µg/mL (≈ 0.74 µM) | MIC [5]: 4 µg/mL (≈ 5.92 µM) | MIC [6]: ≤ 2 µg/mL | MIC [7]: < 0.03 µg/mL | MIC [8]: 16 µg/mL (≈ 23.7 µM) | MIC [9]: ≤ 0.03 µg/mL | MIC [10]: 8 µg/mL (≈ 11.8 µM) | MIC [11]: 16 µg/mL (≈ 23.7 µM) | MIC [12]: ≤ 0.03 µg/mL

O=C(c1ccccc1)c1cc(NC(=O)c2cc(Br)cc(Br)c2O)ccc1Cl
MIC [1]: 16 µg/mL (≈ 31.4 µM) | MIC [2]: 16 µg/mL (≈ 31.4 µM) | IC90 [3]: 100 µM | MIC [4]: 0.5 µg/mL (≈ 0.981 µM) | MIC [5]: 1 µg/mL (≈ 1.96 µM) | MIC [6]: 1 µg/mL (≈ 1.96 µM) | MIC [7]: < 0.03 µg/mL | MIC [8]: 16 µg/mL (≈ 31.4 µM) | MIC [9]: 2 µg/mL (≈ 3.92 µM) | MIC [10]: 8 µg/mL (≈ 15.7 µM) | MIC [11]: 16 µg/mL (≈ 31.4 µM) | MIC [12]: 1 µg/mL (≈ 1.96 µM)

O=C(Nc1ccc(Oc2ccc(Cl)c3cccnc23)c(Cl)c1)c1cc(Br)cc(Br)c1O
MIC [1]: 16 µg/mL (≈ 27.4 µM) | MIC [2]: 16 µg/mL (≈ 27.4 µM) | IC90 [3]: 100 µM | MIC [4]: 0.5 µg/mL (≈ 0.858 µM) | MIC [5]: 16 µg/mL (≈ 27.4 µM) | MIC [6]: 32 µg/mL (≈ 54.9 µM) | MIC [7]: < 0.03 µg/mL | MIC [8]: 16 µg/mL (≈ 27.4 µM) | MIC [9]: ≤ 0.03 µg/mL | MIC [10]: 8 µg/mL (≈ 13.7 µM) | MIC [11]: 16 µg/mL (≈ 27.4 µM) | MIC [12]: ≤ 0.03 µg/mL

Cc1ccc(OC(=O)c2cc(-c3ccc(C)c(C)c3)on2)c(C)c1
inhibition [13]: 95% | inhibition [14]: 0%

O=C(Nc1ccc(Oc2ccc3ccccc3c2Cl)c(Cl)c1)c1cc(I)cc(I)c1O
MIC [1]: 16 µg/mL (≈ 23.7 µM) | MIC [2]: 16 µg/mL (≈ 23.7 µM) | IC90 [3]: > 100 µM | MIC [4]: 0.5 µg/mL (≈ 0.74 µM) | MIC [5]: 8 µg/mL (≈ 11.8 µM) | MIC [6]: 8 µg/mL (≈ 11.8 µM) | MIC [7]: < 0.03 µg/mL | MIC [8]: 16 µg/mL (≈ 23.7 µM) | MIC [9]: ≤ 0.03 µg/mL | MIC [10]: 8 µg/mL (≈ 11.8 µM) | MIC [11]: 16 µg/mL (≈ 23.7 µM) | MIC [12]: ≤ 0.03 µg/mL

— ChEMBL document CHEMBL1629439, “High-throughput identification of antibacterials against methicillin-resistant Staphylococcus aureus (MRSA) and the transglycosylase” (Bioorg Med Chem, 2010)
